Test results as given in PubChem BioAssay.
The source made the active and inactive calls.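 The calls were made as follows, unless noted: active = mean duplicate activation above the buffer control mean plus 5 SD of those controls; inactive = the rest.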

Key:
[1] = thallium flux activation in parental CHO cells, counter-screen for KCNQ1 potentiator project (AID 493006;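 active = duplicate-averaged activation above buffer control mean plus 5 SD of those controls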); details: parental CHO-K1 cells, FluxOR thallium flux, at 10 µM; hits give high values
Procedure, shortened: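 Benchmarks – buffer and R-L3 controls · Assay system – untransfected host CHO-K1 cells with FluxOR thallium dye · Measure – fluorescence change ratio scaled 0% buffer, 100% R-L3 · Technique – kinetic thallium-flux fluorescence · Timing – overnight 37 °C plating, 90 min RT dye, 20 min compound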

[2] = target: Potassium voltage-gated channel subfamily KQT member 1 (Homo sapiens) (UniProt P51787); assay: KCNQ1 potassium channel potentiators, confirmation, FluxOR thallium flux, CHO cells, duplicates (AID 493007;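 active = potentiation averaged over duplicate wells exceeding buffer-only control mean by more than 3 SD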;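 as to outcome: cells depolarized by a potassium plus thallium sulfate stimulus after compound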); details: KCNQ1 cell line, FluxOR thallium flux fluorescence, at 10 µM; hits give high values, % of reference activator effect, buffer zero
Procedure, shortened: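 Material: CHO cells stably expressing the KCNQ1 potassium channel / Times: dye 90 min then compound 20 min, both at room temperature / Detection: kinetic thallium influx fluorescence with FluxOR dye, 10 s baseline, 110 s post-stimulus / Benchmarks: buffer-only wells as 0% and R-L3 activator as 100% / Replicates: each compound tested in duplicate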

[3] = target: Potassium voltage-gated channel subfamily KQT member 2 (Rattus norvegicus) (UniProt O88943); assay: rat KCNQ2 channel potentiation, selectivity assay for KCNQ1 potentiator project, KCNQ2-CHO-K1 cells (AID 493009;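 active = mean duplicate potentiation above the buffer control mean plus 5 SD of buffer wells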;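 also: assay conditions were tuned for KCNQ1 rather than KCNQ2 modulators; signal is max minus min fluorescence divided by baseline after thallium stimulus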); details: FluxOR thallium flux fluorescence, at 10 µM; hits give high values, scaled: buffer 0, activator control 100
[4] = target: Potassium voltage-gated channel subfamily KQT member 1 (Homo sapiens) (UniProt P51787); assay: KCNQ1 channel current potentiators, confirmation, orthogonal assay for KCNQ1 potentiator project, IonWorks patch clamp, KCNQ1-CHO cells (AID 493184;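 active = current rise at least 3 SD above the untreated control mean in each of two repeat wells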); details: automated patch clamp current, at 10 µM; hits give high values
Procedure, shortened: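 Probe or stimulus: depolarizing pulse to +40 mV from -90 mV; Material: CHO cells carrying KCNQ1; Compound: one dose, 10 µM final; Signal: automated voltage clamp, amphotericin B perforated patch; Read-out basis: percent current increase versus pre-compound level; Buffer or medium: pH 7.4 external bath; Replication: duplicates.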

[5] = target: Potassium voltage-gated channel subfamily E member 1 (Homo sapiens) + Potassium voltage-gated channel subfamily KQT member 1 (Homo sapiens) (UniProt P15382+P51787); assay: KCNQ1/KCNE1 complex potentiators, confirmation, selectivity assay for KCNQ1 potentiator project, thallium flux, CHO-K1 KCNQ1/E1 cells (AID 493186); details: FluxOR thallium flux, at 10 µM; hits give high values
Procedure, shortened: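 system = KCNQ1/E1-expressing stable CHO-K1 cell line | doses = single compound concentration per well | times = dye 90 min, compound 20 min, room temperature | measured by = FluxOR Tl+ flux fluorescence, kinetic read | evaluation = fluorescence rise relative to baseline, as percent of R-L3 response above buffer | controls = buffer and R-L3 | replicates = duplicate wells per compound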

Sequence of Potassium voltage-gated channel subfamily E member 1 (Homo sapiens) + Potassium voltage-gated channel subfamily KQT member 1 (Homo sapiens) (P51787 whole entry, looked up): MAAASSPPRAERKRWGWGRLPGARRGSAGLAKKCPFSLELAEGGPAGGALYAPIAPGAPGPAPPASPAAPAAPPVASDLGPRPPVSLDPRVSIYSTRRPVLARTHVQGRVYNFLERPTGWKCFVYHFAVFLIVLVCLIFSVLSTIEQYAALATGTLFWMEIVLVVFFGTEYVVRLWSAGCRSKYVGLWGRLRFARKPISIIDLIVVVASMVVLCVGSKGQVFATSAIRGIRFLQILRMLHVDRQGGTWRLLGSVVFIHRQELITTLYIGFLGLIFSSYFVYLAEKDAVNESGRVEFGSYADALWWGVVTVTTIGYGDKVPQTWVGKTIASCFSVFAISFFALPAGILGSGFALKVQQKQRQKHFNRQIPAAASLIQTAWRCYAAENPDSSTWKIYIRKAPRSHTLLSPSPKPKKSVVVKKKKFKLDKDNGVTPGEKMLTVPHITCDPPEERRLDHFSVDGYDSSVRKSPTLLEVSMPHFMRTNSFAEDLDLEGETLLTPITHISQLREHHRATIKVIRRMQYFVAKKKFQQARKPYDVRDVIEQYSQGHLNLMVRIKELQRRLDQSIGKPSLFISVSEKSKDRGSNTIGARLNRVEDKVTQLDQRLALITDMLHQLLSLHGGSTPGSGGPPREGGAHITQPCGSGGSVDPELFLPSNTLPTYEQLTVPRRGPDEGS
Sequence of Potassium voltage-gated channel subfamily KQT member 1 (Homo sapiens) (P51787 whole entry, looked up): as above
Sequence of Potassium voltage-gated channel subfamily KQT member 2 (Rattus norvegicus) (O88943 whole entry, looked up): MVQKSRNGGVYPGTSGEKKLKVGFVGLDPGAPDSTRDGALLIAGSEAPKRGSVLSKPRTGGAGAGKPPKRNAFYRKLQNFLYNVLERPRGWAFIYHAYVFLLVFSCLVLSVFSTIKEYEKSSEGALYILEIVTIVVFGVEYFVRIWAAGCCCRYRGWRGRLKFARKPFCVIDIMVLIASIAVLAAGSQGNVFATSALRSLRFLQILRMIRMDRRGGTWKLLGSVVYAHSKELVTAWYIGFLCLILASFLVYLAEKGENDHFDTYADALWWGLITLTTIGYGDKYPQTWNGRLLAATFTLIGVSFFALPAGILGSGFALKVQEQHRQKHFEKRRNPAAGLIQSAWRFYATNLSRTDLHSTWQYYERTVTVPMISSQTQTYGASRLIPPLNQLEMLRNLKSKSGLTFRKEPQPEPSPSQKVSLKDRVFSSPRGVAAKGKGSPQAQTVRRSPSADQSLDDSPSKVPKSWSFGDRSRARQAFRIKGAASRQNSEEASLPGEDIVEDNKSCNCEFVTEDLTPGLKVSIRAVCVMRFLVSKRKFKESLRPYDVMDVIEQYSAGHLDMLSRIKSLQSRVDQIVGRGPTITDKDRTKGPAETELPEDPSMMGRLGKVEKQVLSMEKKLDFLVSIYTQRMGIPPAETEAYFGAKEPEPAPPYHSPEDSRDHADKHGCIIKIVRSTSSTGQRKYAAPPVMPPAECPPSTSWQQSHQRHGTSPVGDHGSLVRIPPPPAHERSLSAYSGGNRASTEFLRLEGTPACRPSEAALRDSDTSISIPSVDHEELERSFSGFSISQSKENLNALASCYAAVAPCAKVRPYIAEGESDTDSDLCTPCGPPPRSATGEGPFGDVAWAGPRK

Structure (SMILES) | outcome [1] | outcome [2] | outcome [3] | outcome [4] | outcome [5] | potentiation [2] | potentiation [3] | activation [5]
Cc1ccc(-n2ncc3c(=O)n(CC(=O)N4CCN(c5ccccc5F)CC4)cnc32)cc1C | inactive | inactive | inactive | inactive | inactive | – | – | –
Cc1ccc2[nH]c(=O)c(CN(CCCN(C)C)C(=S)NCCc3ccccc3)cc2c1 | inactive | inactive | inactive | inactive | inactive | – | – | –
CCOC(=O)Cc1csc(NC(=S)NC(=O)c2ccc(Cl)cc2)n1 | inactive | inactive | inactive | inactive | inactive | – | – | –
O=C(c1ccc(-c2ccccc2)cc1)C1CCCN(C(=O)Cn2cncn2)C1 (stereo not given) | inactive | inactive | inactive | inactive | inactive | – | – | –
Cc1cccc2sc(N(CCCN(C)C)C(=O)c3ccc4ncsc4c3)nc12 | inactive | inactive | inactive | inactive | inactive | – | – | –
COc1ccccc1C(=O)NNC(=O)C(=O)NC(C)C | inactive | inactive | inactive | inactive | inactive | – | – | –
CC12CCC(C/C1=N\N=C1\NC(=O)/C(=C\c3cccc(Br)c3)S1)C2(C)C (stereo not given) | inactive | – | – | inactive | inactive | 51% (active) | 154% (active) | –
O=C(Nc1nnc(-c2ccccc2)o1)c1ccc(Cl)cc1 | inactive | – | inactive | inactive | – | 24% (active) | – | 23.9% (active)
COc1ccc(C2CC(c3c(-c4ccccc4)c4cc(Cl)ccc4[nH]c3=O)=NN2S(C)(=O)=O)cc1OC (stereo not given) | inactive | inactive | inactive | inactive | inactive | – | – | –
NC(=O)c1ccsc1NC(=O)COC(=O)Cc1ccsc1 | inactive | – | inactive | inactive | inactive | 182% (active) | – | –
COc1ccc(OC)c(NC(=S)NC(=O)c2ccc(Br)o2)c1 | inactive | inactive | inactive | inactive | inactive | – | – | –
COc1cc(OC)cc(-c2nnc(Nc3nc4c(F)cccc4s3)o2)c1 | inactive | inactive | inactive | inactive | inactive | – | – | –
CC1CCc2c(sc(NC(=O)C(=O)NCc3ccco3)c2C#N)C1 (stereo not given) | inactive | inactive | inactive | inactive | inactive | – | – | –
Cc1ccc(C(=O)NC(=S)N2CCN(c3cc(C)ccc3C)CC2)cc1 | inactive | – | inactive | inactive | inactive | 50% (active) | – | –
Cc1ccc(NC2=C(Cl)C(=O)OC2OC(=O)c2ccc(C)cc2)cc1 (stereo not given) | inactive | inactive | inactive | inactive | inactive | – | – | –
CCn1c(SCC(=O)Nc2ccccc2F)nnc1-c1cnccn1 | inactive | inactive | inactive | inactive | inactive | – | – | –
CCn1c(CN2CCN(c3ccc(OC)cc3)CC2)nc2cc(S(=O)(=O)N(C)C)ccc21 | inactive | inactive | inactive | inactive | inactive | – | – | –
CCOC(=O)c1c(NC(=O)CN2CCN(C(=O)c3ccco3)CC2)sc2c1CCCC2 | inactive | – | inactive | inactive | inactive | 39.5% (active) | – | –
CCN(CC)S(=O)(=O)c1ccc(NC(=O)c2cccnc2Cl)c(NC(=O)c2cccnc2Cl)c1 | inactive | – | – | inactive | inactive | 43% (active) | 242% (active) | –
O=C(CSc1nnc(-c2ccco2)o1)Nc1cccc([N+](=O)[O-])c1 | inactive | inactive | inactive | inactive | inactive | – | – | –
CN(C)c1cccc(C(=O)N2CCCC(C(=O)c3cc(F)ccc3F)C2)c1 (stereo not given) | inactive | inactive | inactive | inactive | inactive | – | – | –
COc1cc(/C=N/Nc2nc(N3CCCC3)nc(N3CCCC3)n2)ccc1OCc1ccccc1F | inactive | inactive | inactive | inactive | inactive | – | – | –
CCCOc1ccccc1NS(=O)(=O)c1ccc2[nH]c(=O)[nH]c2c1 | inactive | inactive | inactive | inactive | inactive | – | – | –
S=c1[nH]nc(-c2ccc(Br)o2)n1Cc1ccccc1 | inactive | inactive | inactive | inactive | inactive | – | – | –
COc1ccc(Cn2c(=O)c3[nH]cnc3n(-c3ccccc3C)c2=O)cc1 | inactive | inactive | inactive | inactive | inactive | – | – | –
NS(=O)(=O)c1ccc(Sc2ccc3c(c2)CCC3)nc1 | inactive | – | inactive | inactive | inactive | 22.5% (active) | – | –
CS(=O)(=O)c1ccc(Cl)c(NC(=O)c2cc(S(=O)(=O)N3CCOCC3)ccc2N2CCCC2)c1 | inactive | inactive | inactive | inactive | inactive | – | – | –
CCCOC(=O)C1=C(C)NC2=C(C(=O)CCC2)C1c1ccc(N(C)C)cc1 (stereo not given) | inactive | inactive | inactive | inactive | inactive | – | – | –
COc1ccc(-c2csc(N(CCCN(C)C)C(=O)c3ccccc3F)n2)cc1 | inactive | inactive | inactive | inactive | inactive | – | – | –
CC(=O)c1cccc(OCc2cc(C(=O)N(C)C(C)c3ccccn3)no2)c1 (stereo not given) | inactive | inactive | inactive | inactive | inactive | – | – | –
